# HUVEC inhibit – inhibitors of HUVEC proliferation, primary screen, cell-based, 384-well; CellTiter-Glo luminescence, 72 h; active compounds read low; 1.1% of 86,000 active; viability, % at 10 µM (by protocol);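 active means viability at or below 30%; inactive means viability above 30%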
# Pyk2 oligo antag – antagonists of Pyk2 self-association, primary screen, Q293 cells, FERM NanoBiT luminescence, HTS | Protein-tyrosine kinase 2-beta (Homo sapiens), Q14289 | active compounds read low | z-score (the deposit names both 25 µM and 10 µM) | 0.83% of 99,000 active | AID 1347419, 2020;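 active means Z-score of -3 or lower, scaled per plate to the spread of control and sample wells; inactive means z-score above -3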;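 further: negative z-score means lost luminescence so less FERM oligomerization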
# Lung fibro prol – antiproliferative effect on LL 47 fibroblasts – human, LL 47 cells, CellTiter-Glo luminescence, primary screen; AID 719, 2007; viability, % at 10 µM; 1.1% of 85,000 active; LL 47 human lung fibroblast viability, ATP luminescence; active compounds read low;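 active means viability at or below 50% in the single dose screen; inactive means viability above 50%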;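 further: compound exposure lasted 72 h before the ATP readout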
#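 Signal: luminescent ATP detection, CellTiter-Glo; assay system: LL 47 human lung fibroblasts; input: 1,150 cells/well; incubation: overnight cell rest, 72 h compound treatment at 37 °C; measure: % viability versus median cells-only luminescence; medium: IMEM growth medium with 15% fetal bovine serum; dosing: compound addition at 0.1% DMSO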
# HCT116 PTEN-null – growth suppression of PTEN-null HCT116, primary screen, cell-based, CellTiter-Glo; HCT116 PTEN-null viability, 60 h; active compounds read low; viability, % at 10 µM; 1.2% of 140,000 active; AID 827, 2007;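 active means viability at or below a set limit, 4 SD under the median of all tested compounds, cut at about 3.7% in these data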;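 further: PTEN knockout HCT116 line with beta catenin targeted HCT116 as companion control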
# H69AR inhibit – proliferation blockers of H69AR lung cancer cells, primary screen, cell-based, human, 86K library. H69AR lung tumor viability, ATP luminescence, 72 h; active compounds read low. viability, % at 10 µM. 6% of 85,000 active. AID 598, 2007;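 active means viability at or below 40%; inactive means viability above 40%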;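 further: multidrug resistant small cell line overexpressing MRP-1 efflux transporter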
# bCat KO growth – primary screen for growth suppressors in beta-catenin knockout HCT116 cells (colon tumor, human); AID 818, 2007; HCT116 beta-catenin knockout viability, CellTiter-Glo, 60 h; active compounds read low; 1.5% of 140,000 active; viability, % at 10 µM;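 active means viability at or under a set limit, the compound median less 4 SD, cut at about 6% in these data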
# Hits are given with their value; - = inactive; . = not tested or not shown. The entries come from a sample that favours hits as a whole.
SMILES,HUVEC inhibit,Pyk2 oligo antag,Lung fibro prol,HCT116 PTEN-null,H69AR inhibit,bCat KO growth
Cc1nnc(-c2ccccc2)c(=O)n1/N=C/c1c(O)ccc2ccccc12,.,-,.,-,.,4.5
COC(=O)c1c(NC(=O)c2ccccc2)sc2c1CC(C)(C)OC2,-,-,-,-,36,-
CN1CCc2nc3sc(C(=O)C45CC6CC(CC(C6)C4)C5)c(N)c3cc2C1,.,-,.,0.6,.,3.5
O=S(=O)(c1ccc2c(c1)OCCO2)N1CCC(c2nc3ccc(Cl)cc3[nH]2)CC1,-,-3.4,-,-,15,-
COC(=O)N/N=C/c1cn(Cc2c(Cl)cccc2Cl)c2ccccc12,.,.,.,-,.,-
O=C(NC(Nc1ncc(S(=O)(=O)c2ccc([N+](=O)[O-])cc2)s1)(C(F)(F)F)C(F)(F)F)c1ccc(Cl)cc1,.,-,.,3.1,.,2.6
O=C1NC(c2ccccc2)(C(F)(F)F)C(=O)N1Cc1cccnc1 (stereo not given),-,-,-,-,-,-
Clc1cccc(Nc2ncnc3c2cnn3-c2ccccc2)c1,-,.,-,-,-,-
NC1=NC(=Nc2cccc(Cl)c2)c2ccccc21,.,.,.,-,.,-
O=C(CSc1nnnn1C1CCCCC1)NCc1ccccc1,-,-,-,-,-,-
Cc1nc2c(c(-c3ccccc3)c1C#N)C(=O)c1ccccc1-2,-,-,-,-,-,-
COc1ccc([N+](=O)[O-])cc1NC(=O)C(C)Sc1nc(C)c(C)c(C)n1 (stereo not given),.,.,.,-,.,-
O=C(N/N=C/c1cccc(F)c1)c1c(O)c2c([nH]c1=O)CCCC2,.,.,.,-,.,-
Cn1nnnc1SCC(=O)Nc1c(Cl)cccc1Cl,-,-,-,-,-,-
CCOC(=O)c1[nH]c2ccc(OC)cc2c1NC(=O)C(C)N1CCC2(CC1)OCCO2 (stereo not given),-,.,-,-,-,-
COc1ccc2cc3cc(C(=O)Nc4ccccc4N4CCN(C)CC4)oc3nc2c1,3.6,-,27.6,1.5,29.3,2.1
Cn1ncc(C#N)c1NC(=O)c1cc(-c2ccccc2Cl)on1,-,-,-,-,-,-
CCc1ccc2c(c1)/C(=C/C(=O)c1cccs1)C(=O)N2,-,-,6.5,0.8,1.7,0.8
COc1cc(S(=O)(=O)N2CCC(c3nc4ccccc4s3)CC2)ccc1S(=O)(=O)NC1CCCC1,-,-,-,-,-,-
COc1ccc(/C=C(/NC(=O)c2ccccc2)c2nc3ccccc3[nH]2)cc1OC,.,-,.,-,.,-
COC(=O)c1sc(N2C(=O)C(O)=C(C(=O)c3ccc(C)o3)C2c2ccc(F)cc2)nc1C (stereo not given),-,-,-,-,-,-
CC(C)n1nc(C(=O)Nc2nc3ccc(S(C)(=O)=O)cc3s2)c2ccccc2c1=O,-,-,50,-,-,-
COc1ccccc1NC(=O)c1nc[nH]c1C(=O)Nc1ccccc1OC,-,-,-,-,39,-
C=CCN(CC=C)S(=O)(=O)c1ccc(NC(=S)NC(=O)Cc2ccc(OC)cc2)cc1,.,-,.,-,.,-
Cc1ccnc(N2C(=O)c3cccc4c([N+](=O)[O-])ccc(c34)C2=O)c1,.,-,.,1.3,.,1.2
SMILES,HUVEC inhibit,Pyk2 oligo antag,Lung fibro prol,HCT116 PTEN-null,H69AR inhibit,bCat KO growth
COc1nc(Nc2nc3ccccc3c(=O)[nH]2)nc2ccc(C)cc12,2.6,.,6.7,.,14,.
COC(=O)c1ccc2c(c1O)C(=O)c1ccccc1C2=O,.,-,.,2.8,.,4.5
O=C(CCCn1c(=S)[nH]c2ccccc2c1=O)N1CCN(c2cccc(Cl)c2)CC1,-,-3,-,-,-,-
Cc1cc(C)c2c(c1)/C(=C/C(=O)c1ccc(Br)s1)C(=O)N2,7.1,-,15,1.8,1.8,1.8
C=CCn1c(SCc2nc3ccccc3c(=O)[nH]2)nnc1-c1cc2cc(Cl)ccc2o1,-,-,-,-,17,-
CCN(CC)CCNC(=O)c1nn(-c2ccc(C)cc2)c(=O)c2c1c1ccccc1n2C,20,-,-,-,-,-
Cc1ccc(-c2nc3cnccn3c2Nc2ccc3c(c2)OCO3)cc1,-,.,-,-,25,-
CNCc1ccccc1Sc1ccc(O)c(O)c1,.,.,.,-,.,-
Cc1ccc(-c2cc3c(nn2)-c2ccccc2C3=O)cc1,-,.,47.3,.,12.5,.
O=C(C1CCCN(S(=O)(=O)Cc2ccccc2)C1)N1CCC(Cc2ccccc2)CC1 (stereo not given),-,-,-,-,26,-
CN1CC2=Cc3ccccc3OC23Oc2ccccc2C=C3C1,-,-,-,-,21.4,-
N#CC(C#N)=C(Nc1ccc(F)cc1)SCc1cccc(F)c1,.,.,.,-,.,-
CC1(C)N=C(SCC(=O)Nc2ccc(Cl)cc2)C(c2ccc(Cl)cc2)=N1,-,-,-,-,8.4,-
CCCOc1c(OC)cccc1C1CC(=O)Nc2cc3c(cc21)OCCO3 (stereo not given),-,-,-,-,15,-
O=C1CCN(N=Nc2cccc(Cl)c2)N1,-,.,-,-,31,-
CCOC(=O)CC(C)(C)/C(C)=N/Nc1ccc([N+](=O)[O-])cc1[N+](=O)[O-],.,.,.,-,.,-
CC12CC(c3ccccc3O1)N(C(=O)c1ccco1)C(=S)N2c1ccc(F)cc1 (stereo not given),-,-,-,-,6.4,-
Cc1sc2nc(SCC(=O)NCc3ccco3)n(Cc3ccccc3)c(=O)c2c1C,30,-,-,-,3.1,-
O=C(NC1CCCCC1)c1cc([N+](=O)[O-])ccc1N1CCCCC1,.,-,.,-,.,-
N#Cc1cccc(C(c2nnnn2C2CCCC2)N2CCC(Cc3ccccc3)CC2)c1 (stereo not given),-,-4.4,-,-,-,-
Nc1c(S(=O)(=O)c2ccccc2)c2nc3ccccc3nc2n1/N=C/c1cccc(O)c1,6.9,-,-,3.6,1.4,-
N#C/C(=C/c1ccc(Br)s1)C(=O)NCCc1c[nH]c2ccccc12,.,.,.,-,.,-
COc1ccc(N2CCN(C(c3ccccc3)c3sc4nc(C)nn4c3O)CC2)cc1 (stereo not given),-,.,-,.,-,.
CC1CCCCC1n1c(=S)[nH]c2ccccc2c1=O (stereo not given),-,-,-,-,18,-
O=C(Nc1ccc(F)cc1)c1nc[nH]c1C(=O)Nc1ccc([N+](=O)[O-])cc1,.,.,.,1.4,.,1.3
SMILES,HUVEC inhibit,Pyk2 oligo antag,Lung fibro prol,HCT116 PTEN-null,H69AR inhibit,bCat KO growth
O=C(/C=C/c1ccccc1Cl)Nn1cnc2ccccc2c1=O,.,.,.,-,.,-
CCOC(=O)CNS(=O)(=O)c1cc(-c2n[nH]c(=O)c3ccccc23)ccc1C,-,-,-,-,-,-
O=C(/C=C/c1cccc([N+](=O)[O-])c1)NCCSCc1cccc(Cl)c1,.,.,.,-,.,-
CCn1c(SCC(=O)Nc2ccc3c(c2)c2ccccc2n3CC)nnc1-c1cnccn1,-,-,-,-,18.1,-
COc1c(F)c(F)c(C(=O)Nc2ccc(N3CCN(Cc4ccccc4)CC3)cc2)c(F)c1F,22,-,-,-,-,-
COc1ccc(N2CCN(Cc3cc(=O)oc4cc(-c5ccccc5)c(O)cc34)CC2)cc1,-,-,7.6,-,3.1,-
Cc1cc(NC(=O)CCNS(=O)(=O)c2cc(Br)cnc2N)ccc1Br,-,-,-,-,31,-
